Results from ChEMBL document CHEMBL4261513, “Dichloro-naphthoquinone as a non-classical inhibitor of the mycobacterial carbonic anhydrase Rv3588c” (Medchemcomm, 2017).

Key:
[1] = target: T1, Beta-carbonic anhydrase 1 (Mycobacterium tuberculosis) (UniProt P9WPJ7); assay: Binding affinity to recombinant Mycobacterium tuberculosis Rv1284 expressed in Escherichia coli BL21-Al cells assessed as change in melting temperature by SYPRO Orange dye based differential scanning fluorimetric method
T1 sequence (whole entry): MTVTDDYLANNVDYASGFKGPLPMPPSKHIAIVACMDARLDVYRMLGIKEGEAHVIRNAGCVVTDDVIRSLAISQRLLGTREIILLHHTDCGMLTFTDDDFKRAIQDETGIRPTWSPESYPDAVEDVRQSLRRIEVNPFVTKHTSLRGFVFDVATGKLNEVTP

[2] = target: T1, Beta-carbonic anhydrase 1 (Mycobacterium tuberculosis); assay: Inhibition of recombinant Mycobacterium tuberculosis Rv1284 expressed in Escherichia coli BL21-Al cells assessed as enzyme residual activity at 25 uM measured for 10 secs by m-cresol purple staining based stopped-flow CO2 hydration assay relative to control
Method in brief: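 Untagged Rv1284, purified by QA52 anion exchange at pH 8.0 and SP-Sepharose cation exchange at pH 4.5, and dialysed into 100 mM NaCl, 20 mM HEPES pH 7.5. Stopped-flow CO2 hydration with m-cresol purple read-out. Sample buffer was 100 mM Na2SO4, 25 mM TAPS pH 8.5, 5 μM enzyme plus compound, mixed 1:1 with CO2-saturated water. Initial rates from the first 10 s, at least five traces.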

[3] = target: T2, Carbonic anhydrase 2 (Mycobacterium tuberculosis) (UniProt P9WPJ9); assay: Inhibition of recombinant Mycobacterium tuberculosis N-terminal Hi-tagged Rv3588c expressed in Escherichia coli BL21-Al cells assessed as enzyme residual activity at 25 uM measured for 10 secs by m-cresol purple staining based stopped-flow CO2 hydration assay relative to control
T2 sequence (whole entry): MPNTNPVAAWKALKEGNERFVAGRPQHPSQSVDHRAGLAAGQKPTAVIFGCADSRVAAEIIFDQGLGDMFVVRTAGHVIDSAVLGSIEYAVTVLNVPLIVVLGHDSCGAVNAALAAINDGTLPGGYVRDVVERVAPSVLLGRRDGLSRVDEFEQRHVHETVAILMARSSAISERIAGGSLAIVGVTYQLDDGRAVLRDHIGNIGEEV
Method in brief: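 Rv3588c with an N-terminal His tag, purified by QA52 anion exchange and then Ni-NTA at pH 8.0, and dialysed into 100 mM NaCl, 20 mM HEPES pH 7.5. Stopped-flow CO2 hydration followed by m-cresol purple absorbance. Sample buffer was 100 mM Na2SO4, 25 mM TAPS pH 8.5, 5 μM protein plus compound, mixed 1:1 with CO2-saturated water. Initial rates over the first 10 s, at least five traces each.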

[4] = target: T2, Carbonic anhydrase 2 (Mycobacterium tuberculosis); assay: (§1) Inhibition of recombinant Mycobacterium tuberculosis N-terminal Hi-tagged Rv3588c expressed in Escherichia coli BL21-Al cells measured for 10 secs by m-cresol purple staining based stopped-flow CO2 hydration assay
Method in brief: (§2)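 His-tagged Rv3588c in stopped-flow CO2 hydration with m-cresol purple read-out, in 100 mM Na2SO4, 25 mM TAPS pH 8.5 against CO2-saturated water. Five compound concentrations, starting from […]. Initial rates taken over the first 10 s. Dose-response data fitted to a curve.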

[5] = target: T3, Carbonic anhydrase 2 (Mycobacterium tuberculosis, UniProt P9WPJ9); assay: as §1; method in brief: as §2
T3 sequence (P9WPJ9 whole entry): T2 sequence (whole entry)

[6] = target: Carbonic anhydrase 2 (Homo sapiens) (UniProt P00918); assay: Inhibition of recombinant human carbonic anhydrase 2 expressed in Escherichia coli BL21 (DE3) assessed as enzyme residual activity at 25 uM measured for 10 secs by m-cresol purple staining based stopped-flow CO2 hydration assay relative to control
Method in brief: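 Codon-optimised synthetic human CA II gene expressed in bacteria. Activity measured by stopped-flow CO2 hydration, monitoring m-cresol purple absorbance. Sample buffer was 100 mM Na2SO4, 25 mM TAPS pH 8.5, 5 μM protein with compound, mixed 1:1 with CO2-saturated water. Initial rates over the first 10 s, from at least five traces per compound.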

| SMILES | deltaTm [1] [K] | Activity [2] [%] | Activity [3] [%] | Imax [4] [%] | IC50 [5] [nM] | Activity [6] [%] |
| --- | --- | --- | --- | --- | --- | --- |
| O=C1C=CC(=O)c2ccccc21 | -8.8 | 76.6 | 94.8 |  |  |  |
| COCCNC1=C(Cl)C(=O)c2ccccc2C1=O | -1.5 | 67.2 | 98.8 |  |  |  |
| O=C1C(Cl)=C(NCCc2ccccc2)C(=O)c2ccccc21 | -0.7 | 110 | 93.2 |  |  |  |
| COC1=CC(=O)C=C(CO)C1=O | 0.1 | 101 | 104 |  |  |  |
| O=C1C(Cl)=C(Cl)C(=O)c2ccccc21 [Dichlon] | -10.2 | 81.5 | 16.1 | 84 | 1200 | 96.8 |
| O=C1C(Cl)=C(NCc2ccccc2)C(=O)c2ccccc21 | -2.5 | 96.5 | 99.1 |  |  |  |
| O=C1C(O)=C([C@H]2CC[C@H](c3ccc(Cl)cc3)CC2)C(=O)c2ccccc21 | -0.5 | 83.1 | 80.7 |  |  |  |
| O=C1C=C(Br)C(=O)c2ccccc21 | -10.1 | 72.2 | 68.1 |  |  | 109 |
| Clc1cc2ccccc2cc1Cl | 1.3 | 80.3 | 82.8 |  |  |  |
| CCN(CC)CCCNC1=C(Cl)C(=O)c2ccccc2C1=O | -0.6 | 68.5 | 93.8 |  |  |  |
| O=C1C2=C(C(=O)c3ccccc31)S(=O)(=O)C=CN2 | -1.1 | 74.6 | 78.3 |  |  |  |
| O=C1C2=C(C(=O)c3ccccc31)S(=O)(=O)CCN2 | -0.4 | 79.5 | 80.6 |  |  |  |
| CN(C)CCCNC1=C(Cl)C(=O)c2ccccc2C1=O | -0.9 | 79.4 | 110 |  |  |  |
| COC1=CC(=O)c2ccccc2C1=O [2-Methoxy-1,4-naphthoquinone] | -0.5 | 62.3 | 84.5 | 40 | 2300 | 104 |
| CC(C)CCNC1=C(Cl)C(=O)c2ccccc2C1=O | -1.5 | 103 | 103 |  |  |  |
